Test results published in paper PMC11568512 (Chemical communications (Cambridge, England), 2024).

Legend:
[1] = tested on: ferritin heavy chain (ferritin H); test: Western blot of iron handlers; assay type: cell-based; settings: DFX 50 μM, QT and IQT 5 μM, FAC 50 μM
Outline: (§1)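 A2780 cancer cells were exposed to test compounds (5 μM) or the reference iron chelator deferasirox (50 μM), with DMSO vehicle as control. Transferrin receptor 1 and ferritin heavy chain were probed by Western blot as markers of iron signalling. Statistics used t-tests versus DMSO vehicle.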

[2] = tested on: transferrin receptor 1 (TfR1); test: Western blot of iron handlers; assay type: cell-based; settings: DFX 50 μM, QT and IQT 5 μM, FAC 50 μM
Outline: as §1

[3] = cited from earlier work
[4] = tested on: tested cancer cell lines (MDA-MB-231, A2780); test: Antiproliferative activity, text summary over tested cancer cell lines; assay type: cell-based; settings: 72 h, read-out: IC50 range in the tested cancer cell lines
[5] = tested on: A2780 cells; test: Cell cycle analysis by flow cytometry; assay type: cell-based; settings: A2780, 24-hour incubation, DFX 50 μM, QT and IQT 5 μM
[6] = tested on: A2780; test: Antiproliferative activity, resazurin assay; assay type: cell-based; settings: Homo sapiens, A2780, 72 h, read-out: IC50 A2780
[7] = tested on: MDA-MB-231; test: Antiproliferative activity, resazurin assay; assay type: cell-based; settings: Homo sapiens, MDA-MB-231, 72 h, read-out: IC50 MDA-MB-231

IC50 [4] [µM]	IC50 [6] [µM]	IC50 [7] [µM]	Molecule	ferritin H expression level [1]	TfR1 expression level [2]	reduction in FBS [3]	cell cycle effect [5]
–	–	–	ferric ammonium citrate [FAC]	upregulation of ferritin	decreased TfR1 expression	–	–
–	–	–	Cc1nc(-[n+]2nc(-c3ccccc3)nn2-c2ccccc2)sc1C.[Br-] [MTT, 3-(4,5-dimethyl-2-thiazolyl)-2,5-diphenyl-tetrazolium]	–	–	prone to reduction in FBS	–
10 to 20	12 ± 2	15 ± 2	O=C(O)c1ccc(-n2nc(-c3ccccc3O)nc2-c2ccccc2O)cc1 [DFX, deferasirox]	degradation of ferritin	upregulation of TfR1	–	cell accumulation in the S-phase
